# Measured values taken from ChEMBL document CHEMBL4130532, “Camellianols A-G, Barrigenol-like Triterpenoids with PTP1B Inhibitory Effects from the Endangered Ornamental Plant Camellia crapnelliana” (J Nat Prod, 2017).
# Legend:
# [1] = Cytotoxicity against human L02 cells assessed as cell viability at 10 uM after 24 hrs by MTS assay relative to control; assay type: cell-based; conditions: read-out: Activity
# In short: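 Human […] L02 cells were seeded and cultured overnight, then exposed to the compound at varying concentrations for 24 h. Medium containing the water-soluble tetrazolium MTS reagent was added, and the cells were incubated at 37 °C for 2 h to read out viability.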
# [2] = molecular target: T1, Tyrosine-protein phosphatase non-receptor type 1 (Homo sapiens, UniProt P18031); assay: Inhibition of recombinant human GST-tagged PTP1B catalytic domain expressed in Escherichia coli BL21 using para-nitrophenyl phosphate as substrate
# T1 sequence (P18031 whole entry): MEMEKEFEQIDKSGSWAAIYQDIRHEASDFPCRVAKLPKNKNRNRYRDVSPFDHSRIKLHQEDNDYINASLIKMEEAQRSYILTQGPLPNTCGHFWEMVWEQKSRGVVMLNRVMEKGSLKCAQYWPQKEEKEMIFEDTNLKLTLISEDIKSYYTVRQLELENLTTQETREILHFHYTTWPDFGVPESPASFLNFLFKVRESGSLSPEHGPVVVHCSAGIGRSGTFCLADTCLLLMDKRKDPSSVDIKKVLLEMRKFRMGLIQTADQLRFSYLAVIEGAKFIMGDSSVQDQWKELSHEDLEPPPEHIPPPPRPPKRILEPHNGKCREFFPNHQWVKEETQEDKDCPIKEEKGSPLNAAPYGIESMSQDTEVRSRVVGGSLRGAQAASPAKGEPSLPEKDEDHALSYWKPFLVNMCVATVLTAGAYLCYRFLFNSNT
SMILES,"viability at 24 h, 10 µM [1] [%]",IC50 [2] [µM]
C/C=C(/C)C(=O)O[C@H]1CC(C)(C)C[C@H]2C3=CC[C@@H]4[C@@]5(C)CC[C@H](O)C(C)(C)[C@@H]5CC[C@@]4(C)[C@]3(C)[C@@H](O)[C@@H](O)[C@@]12CO,> 90,2.56
CC(C)(O)[C@@H]1CC[C@]2(C)CC[C@]3(C)C(CC[C@@H]4[C@@]5(C)CC[C@H](O)C(C)(C)[C@@H]5CC[C@]43C)[C@H]12 (stereo not given in full),> 90,12.4
CC(=O)O[C@@H]1[C@H](O)[C@]2(C)C(=CC[C@@H]3[C@@]4(C)CC[C@H](O)C(C)(C)[C@@H]4CC[C@]32C)[C@@H]2CC(C)(C)C[C@H](O)[C@]12CO,> 90,47.4
CC1(C)CC[C@]2(CO)[C@H](O)[C@H](O)[C@]3(C)C(=CC[C@@H]4[C@@]5(C)CC[C@H](O)C(C)(C)[C@@H]5CC[C@]43C)[C@@H]2C1,> 90,14.4
CC1(C)CC[C@]2(C)CC[C@@]3(C)[C@]4(C)CC[C@H]5C(C)(C)[C@@H](O)CC[C@]5(C)[C@H]4[C@H](O)C(=O)[C@]3(O)[C@@H]2C1,> 90,1.34
C/C=C(/C)C(=O)OC[C@@]12[C@H](O)[C@H](O)[C@]3(C)C(=CC[C@@H]4[C@@]5(C)CC[C@H](O)C(C)(C)[C@@H]5CC[C@]43C)[C@@H]1CC(C)(C)C[C@@H]2O,> 90,11.1
CC1(C)C[C@H](O)[C@]2(CO)[C@H](O)[C@H](O)[C@]3(C)C(=CC[C@@H]4[C@@]5(C)CCC(=O)C(C)(C)[C@@H]5CC[C@]43C)[C@@H]2C1,> 90,49.4
CC1(C)C[C@H](O)[C@]2(CO)[C@H](O)C[C@]3(C)C(=CC[C@@H]4[C@@]5(C)CC[C@H](O)C(C)(C)[C@@H]5CC[C@]43C)[C@@H]2C1,> 90,8.93
C/C=C(/C)C(=O)O[C@H]1CC(C)(C)C[C@H]2C3=CC[C@@H]4[C@@]5(C)CC[C@H](O)C(C)(C)[C@@H]5CC[C@@]4(C)[C@]3(C)[C@@H](O)[C@@H](OC(C)=O)[C@@]12CO,> 90,4.87
C/C=C(/C)C(=O)O[C@H]1CC(C)(C)C[C@H]2C3=CC[C@@H]4[C@@]5(C)CC[C@H](O)C(C)(C)[C@@H]5CC[C@@]4(C)[C@]3(C)[C@@H](OC(C)=O)[C@@H](O)[C@@]12CO,> 90,7.4
CC(=O)O[C@@H]1C[C@]2(C)C(=CC[C@@H]3[C@@]4(C)CC[C@H](O)C(C)(C)[C@@H]4CC[C@]32C)[C@@H]2CC(C)(C)C[C@H](O)[C@]12CO,> 90,10.2
CC(=O)O[C@@H]1[C@H](O)[C@]2(C)C(=CC[C@@H]3[C@@]4(C)CCC(=O)C(C)(C)[C@@H]4CC[C@]32C)[C@@H]2CC(C)(C)C[C@H](O)[C@]12CO,> 90,20
CC(=O)O[C@H]1[C@@H](O)[C@@]2(CO)[C@@H](O)CC(C)(C)C[C@H]2C2=CC[C@@H]3[C@@]4(C)CCC(=O)C(C)(C)[C@@H]4CC[C@@]3(C)[C@@]21C,> 90,44.4
C[C@H]1[C@H](C)CC[C@]2(C)CC[C@]3(C)C(=CC[C@@H]4[C@@]5(C)CC[C@H](O)C(C)(C)[C@@H]5CC[C@]43C)[C@H]12,> 90,19.3
CC1(C)C[C@H](O)[C@]2(CO)[C@H](O)[C@H](O)[C@]3(C)C(=CC[C@@H]4[C@@]5(C)CC[C@H](O)C(C)(C)[C@@H]5CC[C@]43C)[C@@H]2C1,> 90,16.8
C=C(C)[C@@H]1CC[C@]2(C)CC[C@]3(C)[C@H](CC[C@@H]4[C@@]5(C)CC[C@H](O)C(C)(C)[C@@H]5CC[C@]43C)[C@@H]12 [LUPEOL],> 90,3.68
CC1(C)CC[C@]2(C(=O)O)CC[C@]3(C)C(=CC[C@@H]4[C@@]5(C)CC[C@H](O)C(C)(C)[C@@H]5CC[C@]43C)[C@@H]2C1 [OLEANOLIC_ACID],> 90,
CC1(C)CC[C@]2(C)CC[C@]3(C)C(=CC[C@@H]4[C@@]5(C)CC[C@H](O)C(C)(C)[C@@H]5CC[C@]43C)[C@@H]2C1 [beta-AMYRIN],> 90,> 100
